This excerpt belongs to a sample that is enriched for hits.
A1 inh – caspase 3/7 activation in MEF A1-2A-BIM cells, primary screen, A1 inhibitor project, cell-based, luminescence, HTS; Caspase-Glo 3/7 luminescence, 3 h; percent of clofoctol response, vehicle zero; caspase activation, % (no concentration beside the values); 330,000 tested, 0.066% active;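 active means over half of replicate activation scores above 10%, or exactly half above 10 with the replicate mean above 10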
UPR CHOP act – activators of apoptotic CHOP UPR arm, primary screen, cell-based, CHO-CHOP luciferase reporter, luminescence, uHTS. UPR activation; percent of tunicamycin response over DMSO baseline. 330,000 tested, 0.34% active. AID 449763, 2010. activation, % at 10 µM;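 active means at 10 µM dose, activation of 40% or more, normalized to positive control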;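 further: 100% = tunicamycin at 10 µg/mL and 0% = DMSO alone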
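Test system: CHO CHOP reporter cells. Input: 500 CHO-CHOP cells per well. Medium: F12 with 10% FBS. Technique: luciferase luminescence. Measure: percent activation relative to tunicamycin control. Dosing: 10 µM compound, 0.5% DMSO. Timing: 16-18 h cell attachment, then 6 h compound exposure, 37 °C.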
CHOP inh – inhibitors of CHOP promoter induction, primary screen, cell-based, unfolded protein response, luciferase reporter; CHO-K1 CHOP-promoter luciferase, tunicamycin-induced, 15-18 h; inhibition, % at 10 µM; 220,000 tested, 3.8% active; AID 2732, 2010;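 active means compounds that reduced the stress-induced luciferase reporter signal by more than about 70% of percent inhibition, limit read from the data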;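 further: 0% = tunicamycin plus vehicle and 100% = wells without tunicamycin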
UPR XBP1 act – activators of adaptive XBP1 UPR arm, primary screen, cell-based, CHO-XBP1 luciferase reporter, luminescence, uHTS | activation, % at 20 µM | AID 463104, 2010 | 330,000 tested, 0.33% active | IRE1-XBP1 UPR activation; percent of tunicamycin response, DMSO as zero;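 active means versus positive control, 20 µM dose yields 30% or more activation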;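 further: 100% = tunicamycin at 10 µg/mL and 0% = DMSO only wells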
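Assay system: IRE1-XBP1 luciferase reporter CHO line. Input: 1000 cells/well. Buffer or medium: F12 with 10% serum. Doses: 20 µM, 1% DMSO. Times: overnight seeding at 37 °C, 6 h compound treatment at 37 °C. Technique: Steady-Glo luciferase glow luminescence, 10 min after reagent addition.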
CHOP inh conf – retest of CHOP induction inhibitors, confirmation, cell-based | shares compounds with CHOP inh | CHO-CHOP promoter luciferase reporter, tunicamycin-induced, luminescence | inhibition, % at 10 µM | 2,100 tested, 45% active | AID 504437, 2011;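 active means mean of three repeat readings of reporter signal inhibition above a set limit, cut at about 70% in these data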;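 further: 0% = tunicamycin plus vehicle and 100% = wells lacking tunicamycin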
The depositor's hits bear a star; . = no result shown.

SMILES	A1 inh	UPR CHOP act	CHOP inh	UPR XBP1 act	CHOP inh conf
COC(=O)c1ccc(S(N)(=O)=O)o1	1	3	13	0	.
O=C(C1CCC1)N1CCN(S(=O)(=O)c2ccccc2)CC1	0	1	.	1	.
CC(C)n1c(SCc2ccc(Cl)cc2)nc2c1c(=O)[nH]c(=O)n2C	0	3	43	8	.
O=c1c(Cl)nc2cc(Cl)ccc2n1CCNc1ncc(C(F)(F)F)cc1Cl	-1	-12	107*	-9	128*
CC1CCCCN1c1ncnc(N)c1[N+](=O)[O-] (configuration not stated)	-1	-1	38	-2	.
C=C(C)COc1ccc(-c2n[nH]c(C)c2-c2ccc(OC)cc2)c(O)c1	0	-1	107*	-5	29
Cc1ccc(C(=O)NNC(=O)CSc2nnc3c(n2)[nH]c2ccc(C)cc23)cc1	-1	-1	104*	-1	13
O=C(CC(NC(=O)c1ccccc1)c1ccccc1)Nc1cccc2ccccc12 (configuration not stated)	2	-1	104*	-1	1
CCOc1ccc(OCC(=O)Nc2ccc(OC)cc2[N+](=O)[O-])cc1	1	1	18	2	.
O=C(CCS(=O)(=O)c1cccc2nonc12)N1CCOCC1	0	2	42	0	.
CCOc1ccc(N(CC(=O)Nc2cccc(Cl)c2)S(=O)(=O)c2c(C)noc2C)cc1	0	0	107*	-6	81*
COc1ccc(OCc2nnc(SCC(=O)Nc3ccc(C)cc3)o2)cc1	0	0	.	0	.
Cc1cc(C)c(N(C(=O)Cn2nnc3ccccc32)C(C(=O)NC(C)(C)C)c2ccsc2)c(C)c1 (configuration not stated)	0	-1	49	-5	.
Cc1ccc(-c2ccc(/C=C3/NC(=O)NC3=O)o2)cc1[N+](=O)[O-]	.	.	98*	.	-18
O=S(=O)(Nc1ccc(-c2csc(-c3ccccc3)n2)cc1)c1ccccc1	1	1	100*	2	24
CC1=NNC(=O)/C1=C\c1cn(-c2ccccc2)nc1-c1ccc(F)cc1	.	.	106*	.	119*
COc1ccc(Cl)cc1CSc1n[nH]c(C)n1	0	2	33	1	.
COc1cccc2sc(NC(=O)c3ccc(Br)s3)nc12	-2	1	104*	7	48
Cc1cc(NC(=O)c2c(F)cccc2F)n(-c2nc3ccccc3[nH]2)n1	0	5	100*	5	-6
CCCCNS(=O)(=O)c1ccc2nc(-c3cccnc3)cc(C(=O)NC(C)C)c2c1	1	2	5	-2	.
CCOC(=O)C1=C(C)N(C)C(=O)NC1c1ccc2c(c1)OCO2 (configuration not stated)	0	0	.	-4	.
O=C(COC(=O)c1ccc(O)cc1)Nc1ccccc1-c1ccccc1	-1	-1	45	0	.
CCN(CC)c1ccc2c(C)c(Cl)c(=O)oc2c1	0	3	18	1	.
CCOc1ccc(S(=O)(=O)Nc2ccc(F)cc2)c(C)c1C	1	0	106*	0	59
COc1ccc(N2CCN(c3oc(-c4ccco4)nc3C#N)CC2)cc1	-2	-2	31	-3	.
COc1ccc(C(C)=O)cc1COC(=O)CCCN1C(=O)c2ccccc2C1=O	1	1	29	-3	.
CC(C)C[C@H](NC(=O)c1nc[nH]c1C(=O)NCC(=O)OC(C)(C)C)C(=O)OCc1ccccc1	0	-2	101*	1	114*
O=c1[nH]c(=S)[nH]c(O)c1N=Nc1ccc(-c2ccccc2)cc1[N+](=O)[O-]	.	.	102*	.	42
COc1cc(OCC(=O)NC(C)C)cc2c1C(=O)O[C@@H](C)CCCC(=O)CCCCC2	0	2	.	-1	.
CCOc1ccc(/C=C/C2=Cc3c(sc(NC(=O)CSc4n[nH]c(N)n4)c3C#N)C(C)(C)C2)cc1	0	23	109*	2	116*

Bioassay records (PubChem)
